Active and inactive are the calls of the source. No cut-off for these calls is given here.
Assays:
[1] = biological target: T1, E3 ubiquitin-protein ligase XIAP/Tyrosine-protein kinase JAK1 (Homo sapiens) (UniProt P23458+P98170); assay: Protac activity at IAP/JAK1 in human THP1 cells assessed as increase in JAK1 degradation at 10 uM after 24 hrs by Western blot analysis; type: cell-based; conditions: THP-1
Outline: (§1)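 Unstimulated THP-1 cells were exposed to PROTAC across 0.6–10 µM for 24 h. JAK1/JAK2 levels were read by automated Western blot using antibodies detecting only unphosphorylated JAK. % degradation is relative to basal levels in DMSO-treated cells, as the mean of separate experiments (n ≥ 3). Significance was assessed by one-tailed Student's t-test at each concentration.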

[2] = biological target: T2, E3 ubiquitin-protein ligase XIAP/Tyrosine-protein kinase JAK2 (Homo sapiens) (UniProt O60674+P98170); assay: Protac activity at IAP/JAK2 in human THP1 cells assessed as increase in JAK2 degradation at 10 uM after 24 hrs by Western blot analysis relative to control; type: cell-based; conditions: THP-1; outline: as §1
[3] = biological target: T1, E3 ubiquitin-protein ligase XIAP/Tyrosine-protein kinase JAK1 (Homo sapiens); assay: Protac activity at IAP/JAK1 in human THP1 cells assessed as increase in JAK1 degradation up to 10 uM after 24 hrs by Western blot analysis; type: cell-based; conditions: THP-1; outline: as §1
[4] = biological target: T1, E3 ubiquitin-protein ligase XIAP/Tyrosine-protein kinase JAK1 (Homo sapiens); assay: Protac activity at IAP/JAk1 in human PBMC cells assessed as reduction in IL2-induced IFNgamma production measured after 1 hr; type: cell-based
Outline: (§2)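 Human PBMCs were given a 1 h compound incubation in the IL-2-stimulated assay, with IFNγ signalling as the cellular potency readout, reported as pIC50.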

[5] = biological target: T2, E3 ubiquitin-protein ligase XIAP/Tyrosine-protein kinase JAK2 (Homo sapiens); assay: Protac activity at IAP/JAK2 in human THP1 cells assessed as increase in JAK2 degradation up to 10 uM after 24 hrs by Western blot analysis relative to control; type: cell-based; conditions: THP-1; outline: as §1
[6] = Lipophilicity, log D of the compound at pH 7.4 by chromatographic method; type: physicochemical; conditions: buffer
[7] = biological target: T1, E3 ubiquitin-protein ligase XIAP/Tyrosine-protein kinase JAK1 (Homo sapiens); assay: Protac activity at IAP/JAK1 in human THP1 cells assessed as increase in JAK1 degradation at 5 uM after 24 hrs by Western blot analysis relative to control; type: cell-based; conditions: THP-1; outline: as §1
[8] = biological target: T2, E3 ubiquitin-protein ligase XIAP/Tyrosine-protein kinase JAK2 (Homo sapiens); assay: Protac activity at IAP/JAK2 in human THP1 cells assessed as increase in JAK2 degradation at 5 uM after 24 hrs by Western blot analysis relative to control; type: cell-based; conditions: THP-1; outline: as §1
[9] = biological target: T1, E3 ubiquitin-protein ligase XIAP/Tyrosine-protein kinase JAK1 (Homo sapiens); assay: Protac activity at IAP/JAK1 in human THP1 cells assessed as increase in JAK1 degradation at 5 uM after 24 hrs in presence of IAP ligand by Western blot analysis; type: cell-based; conditions: THP-1
Outline: (§3)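 Unstimulated THP-1 cells were co-treated for 24 h with PROTAC and increasing concentrations of free, active IAP ligand. JAK1/JAK2 protein was quantified by automated Western blot against DMSO-treated basal levels, as the mean of n ≥ 3 separate experiments. Significance was assessed by one-tailed t-test.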

[10] = biological target: T2, E3 ubiquitin-protein ligase XIAP/Tyrosine-protein kinase JAK2 (Homo sapiens); assay: Protac activity at IAP/JAK2 in human THP1 cells assessed as increase in JAK2 degradation in presence of proteasome inhibitor MG132 by immunoprecipitation assay; type: cell-based; conditions: THP-1
[11] = biological target: T2, E3 ubiquitin-protein ligase XIAP/Tyrosine-protein kinase JAK2 (Homo sapiens); assay: Protac activity at IAP/JAK2 in human THP1 cells assessed as increase in JAK2 ubiquitination by immunoprecipitation assay; type: cell-based; conditions: THP-1
[12] = biological target: T1, E3 ubiquitin-protein ligase XIAP/Tyrosine-protein kinase JAK1 (Homo sapiens); assay: Protac activity at IAP/JAK1 in human THP1 cells assessed as increase in JAK1 degradation in presence of proteasome inhibitor MG132 by immunoprecipitation assay; type: cell-based; conditions: THP-1
[13] = biological target: T2, E3 ubiquitin-protein ligase XIAP/Tyrosine-protein kinase JAK2 (Homo sapiens); assay: Protac activity at IAP/JAK2 in human THP1 cells assessed as increase in JAK2 degradation at 5 uM after 24 hrs in presence of IAP ligand by Western blot analysis; type: cell-based; conditions: THP-1; outline: as §3
Homo sapiens [14] = species on record: Homo sapiens; assay: Selectivity ratio, difference between pIC50 for JAK1 (unknown origin) to pIC50 for inhibition of JAK1/JAK3 in human PBMC cells assessed as reduction in IL2-induced IFNgamma production; type: cell-based
Outline: (§4)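 Permeability surrogate calculated as drop-off = 10^(biochemical JAK1 or JAK3 pIC50 − IL2 PBMC pIC50). The cellular step used a 1 h incubation.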

[15] = biological target: Tyrosine-protein kinase JAK2 (Homo sapiens, UniProt O60674); assay: Inhibition of JAK2 (unknown origin)
Outline: (§5)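 Isolated biochemical JAK enzyme assays. pIC50 values are means of multiple separate experiments (n ≥ 2).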

[16] = biological target: Tyrosine-protein kinase JAK1 (Homo sapiens, UniProt P23458); assay: Inhibition of JAK1 (unknown origin); outline: as §5
Homo sapiens [17] = species on record: Homo sapiens; assay: Selectivity ratio, difference between pIC50 for JAK3 (unknown origin) to pIC50 for inhibition of JAK1/JAK3 in human PBMC cells assessed as reduction in IL2-induced IFNgamma production; type: cell-based; outline: as §4
JAK3/JAK1 = JAK3/JAK1 (Homo sapiens, UniProt P23458+P52333); assay: Inhibition of JAK1/JAK3 in human PBMC cells assessed as reduction in IL2-induced IFNgamma production; type: cell-based; outline: as §2
[18] = biological target: T3, Tyrosine-protein kinase JAK3 (Homo sapiens, UniProt P52333); assay: Inhibition of JAK3 (unknown origin); outline: as §5
T3 sequence (P52333 whole entry): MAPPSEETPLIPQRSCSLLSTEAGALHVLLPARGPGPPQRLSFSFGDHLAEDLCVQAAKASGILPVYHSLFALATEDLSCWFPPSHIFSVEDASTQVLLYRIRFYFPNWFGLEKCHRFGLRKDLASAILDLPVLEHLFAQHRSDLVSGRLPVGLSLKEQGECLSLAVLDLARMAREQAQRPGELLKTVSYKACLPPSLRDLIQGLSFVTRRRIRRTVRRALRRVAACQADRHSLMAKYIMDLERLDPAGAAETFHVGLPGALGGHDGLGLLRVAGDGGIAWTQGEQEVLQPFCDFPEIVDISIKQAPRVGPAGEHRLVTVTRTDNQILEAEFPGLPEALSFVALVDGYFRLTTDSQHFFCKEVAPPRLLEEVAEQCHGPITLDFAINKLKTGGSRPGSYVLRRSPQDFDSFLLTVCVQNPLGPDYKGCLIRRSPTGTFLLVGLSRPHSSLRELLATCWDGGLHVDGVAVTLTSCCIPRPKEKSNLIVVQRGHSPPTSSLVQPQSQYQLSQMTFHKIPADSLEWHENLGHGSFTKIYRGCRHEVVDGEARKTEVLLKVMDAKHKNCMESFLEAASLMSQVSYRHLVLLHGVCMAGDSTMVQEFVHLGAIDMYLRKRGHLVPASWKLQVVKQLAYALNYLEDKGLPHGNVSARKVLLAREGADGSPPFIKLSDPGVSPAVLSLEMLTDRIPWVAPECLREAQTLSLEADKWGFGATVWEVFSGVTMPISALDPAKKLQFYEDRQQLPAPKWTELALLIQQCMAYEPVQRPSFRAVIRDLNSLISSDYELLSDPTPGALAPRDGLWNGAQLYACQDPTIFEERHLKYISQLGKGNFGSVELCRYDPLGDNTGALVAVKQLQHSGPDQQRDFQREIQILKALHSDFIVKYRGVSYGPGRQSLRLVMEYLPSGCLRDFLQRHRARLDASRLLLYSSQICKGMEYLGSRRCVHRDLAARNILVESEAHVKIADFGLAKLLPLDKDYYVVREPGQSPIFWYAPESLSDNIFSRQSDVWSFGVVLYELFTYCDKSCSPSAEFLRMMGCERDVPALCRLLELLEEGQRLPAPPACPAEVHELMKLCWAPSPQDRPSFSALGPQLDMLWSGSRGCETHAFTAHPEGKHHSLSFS

T1 sequence (P23458 whole entry, looked up): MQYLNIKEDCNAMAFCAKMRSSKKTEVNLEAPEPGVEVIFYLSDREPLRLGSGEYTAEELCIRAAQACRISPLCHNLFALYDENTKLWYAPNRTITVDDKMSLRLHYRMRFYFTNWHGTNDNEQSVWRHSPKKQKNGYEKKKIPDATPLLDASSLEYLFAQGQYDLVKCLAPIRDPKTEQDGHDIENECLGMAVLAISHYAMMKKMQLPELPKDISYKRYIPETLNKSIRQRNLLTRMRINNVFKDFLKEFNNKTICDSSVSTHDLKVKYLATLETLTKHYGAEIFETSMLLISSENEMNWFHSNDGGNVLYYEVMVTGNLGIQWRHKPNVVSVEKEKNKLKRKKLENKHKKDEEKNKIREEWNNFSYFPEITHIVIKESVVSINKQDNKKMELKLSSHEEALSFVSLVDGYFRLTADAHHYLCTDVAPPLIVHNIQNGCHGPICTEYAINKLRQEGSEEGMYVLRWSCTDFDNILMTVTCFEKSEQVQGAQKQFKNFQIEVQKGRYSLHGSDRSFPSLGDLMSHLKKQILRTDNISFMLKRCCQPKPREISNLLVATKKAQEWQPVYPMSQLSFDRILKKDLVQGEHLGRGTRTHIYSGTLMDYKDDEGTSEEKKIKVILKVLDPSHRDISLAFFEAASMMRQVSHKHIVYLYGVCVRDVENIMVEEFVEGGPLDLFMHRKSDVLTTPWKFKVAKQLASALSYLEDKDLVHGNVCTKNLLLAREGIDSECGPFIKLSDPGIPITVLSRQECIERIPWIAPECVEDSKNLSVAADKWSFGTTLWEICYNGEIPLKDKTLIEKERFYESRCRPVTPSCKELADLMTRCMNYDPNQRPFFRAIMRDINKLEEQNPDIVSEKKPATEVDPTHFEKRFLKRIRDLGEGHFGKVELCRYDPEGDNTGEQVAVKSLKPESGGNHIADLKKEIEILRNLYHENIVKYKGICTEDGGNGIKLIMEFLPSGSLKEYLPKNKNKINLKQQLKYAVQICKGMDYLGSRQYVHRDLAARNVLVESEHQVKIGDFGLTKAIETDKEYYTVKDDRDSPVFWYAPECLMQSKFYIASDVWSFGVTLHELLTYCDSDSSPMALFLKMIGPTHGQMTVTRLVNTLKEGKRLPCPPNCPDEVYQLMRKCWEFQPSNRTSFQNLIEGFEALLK
T1 sequence (P98170 whole entry, looked up): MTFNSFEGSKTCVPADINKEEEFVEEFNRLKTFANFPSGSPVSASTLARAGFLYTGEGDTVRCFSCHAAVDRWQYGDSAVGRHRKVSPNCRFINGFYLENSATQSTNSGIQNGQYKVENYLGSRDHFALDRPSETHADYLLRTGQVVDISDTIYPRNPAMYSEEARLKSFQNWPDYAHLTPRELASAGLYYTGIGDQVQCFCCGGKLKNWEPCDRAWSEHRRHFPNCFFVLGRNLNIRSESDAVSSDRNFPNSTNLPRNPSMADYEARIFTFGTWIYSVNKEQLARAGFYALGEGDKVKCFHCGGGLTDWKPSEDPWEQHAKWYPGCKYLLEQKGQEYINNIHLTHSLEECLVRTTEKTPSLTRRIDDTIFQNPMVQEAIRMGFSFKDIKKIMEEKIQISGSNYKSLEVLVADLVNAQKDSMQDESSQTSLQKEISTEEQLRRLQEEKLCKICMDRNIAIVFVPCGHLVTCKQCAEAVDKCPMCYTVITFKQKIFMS
T2 sequence (O60674 whole entry, looked up): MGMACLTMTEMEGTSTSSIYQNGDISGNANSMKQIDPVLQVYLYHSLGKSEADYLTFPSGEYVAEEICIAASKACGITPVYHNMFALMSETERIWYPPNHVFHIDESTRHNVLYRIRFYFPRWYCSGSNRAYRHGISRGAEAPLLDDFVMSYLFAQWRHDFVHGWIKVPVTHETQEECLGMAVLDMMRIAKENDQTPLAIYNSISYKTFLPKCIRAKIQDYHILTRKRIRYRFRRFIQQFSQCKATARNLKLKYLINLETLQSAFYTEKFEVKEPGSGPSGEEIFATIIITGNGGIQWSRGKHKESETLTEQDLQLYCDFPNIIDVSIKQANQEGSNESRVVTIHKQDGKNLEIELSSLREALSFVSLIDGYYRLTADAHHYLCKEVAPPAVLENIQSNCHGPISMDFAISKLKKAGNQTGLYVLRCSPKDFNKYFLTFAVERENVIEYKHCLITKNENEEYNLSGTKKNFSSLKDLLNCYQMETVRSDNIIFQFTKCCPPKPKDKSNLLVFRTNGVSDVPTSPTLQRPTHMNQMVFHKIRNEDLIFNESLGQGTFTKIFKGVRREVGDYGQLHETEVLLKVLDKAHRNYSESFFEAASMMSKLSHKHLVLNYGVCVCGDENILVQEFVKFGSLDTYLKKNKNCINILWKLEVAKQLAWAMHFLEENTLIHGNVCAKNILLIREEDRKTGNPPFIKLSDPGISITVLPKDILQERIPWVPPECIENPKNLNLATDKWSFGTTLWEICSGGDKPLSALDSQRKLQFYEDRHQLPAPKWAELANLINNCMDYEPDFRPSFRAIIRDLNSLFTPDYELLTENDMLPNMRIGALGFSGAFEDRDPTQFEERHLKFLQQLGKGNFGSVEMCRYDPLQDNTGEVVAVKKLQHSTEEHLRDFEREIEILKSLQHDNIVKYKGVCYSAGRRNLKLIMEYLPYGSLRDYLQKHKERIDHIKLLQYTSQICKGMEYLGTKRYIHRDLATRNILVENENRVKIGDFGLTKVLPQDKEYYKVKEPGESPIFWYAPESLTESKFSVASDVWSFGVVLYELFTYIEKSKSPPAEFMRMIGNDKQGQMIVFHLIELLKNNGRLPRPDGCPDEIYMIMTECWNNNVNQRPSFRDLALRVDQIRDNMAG
T2 sequence (P98170 whole entry, looked up): as the sequence (P98170 whole entry, looked up) above
JAK3/JAK1, sequence (P23458 whole entry, one chain of several): as the sequence (P23458 whole entry, looked up) above
Tyrosine-protein kinase JAK1, sequence (P23458 whole entry): as the sequence (P23458 whole entry, looked up) above
Tyrosine-protein kinase JAK2, sequence (O60674 whole entry): as the sequence (O60674 whole entry, looked up) above

Activity [3] | Activity [4] | Activity [5] [%] | chromatographic logD [6] | Activity [7] | Activity [8] | SMILES | further results
Active | inactive | < 35 | 5 to 8 | – | – | CN[C@@H](C)C(=O)N[C@H](C(=O)N1C[C@@H](NC(=O)CCCCCCCCCOc2cc(F)cc(CNc3nc(Nc4cnn(C)c4)ncc3Cl)c2F)C[C@H]1C(=O)N[C@@H]1CCCc2ccccc21)C1CCCCC1 | Activity [1]: inactive; Activity [2]: inactive
– | – | – | – | inactive | inactive | CN[C@H](C)C(=O)N[C@@H](C(=O)N1C[C@H](NC(=O)CCCCCCCCCN2CCN(CCCOc3ccc(-c4cnc5cccc(-c6cc(F)c(CN7CCS(=O)(=O)CC7)c(F)c6)c5n4)cc3OC)CC2)C[C@@H]1C(=O)N[C@H]1CCCc2ccccc21)C1CCCCC1 | –
Active | inactive | < 35 | 5 to 8 | – | – | CN[C@@H](C)C(=O)N[C@H](C(=O)N1C[C@@H](NC(=O)COCCOCCOCCOCCOc2cc(F)cc(CNc3nc(Nc4cnn(C)c4)ncc3Cl)c2F)C[C@H]1C(=O)N[C@@H]1CCCc2ccccc21)C1CCCCC1 | –
Active | inactive | < 35 | 5 to 8 | 48% | 65% | CN[C@@H](C)C(=O)N[C@H](C(=O)N1C[C@@H](NC(=O)CCCCCCCCCN2CCN(CCCOc3ccc(-c4cnc5cccc(-c6cc(F)c(CN7CCS(=O)(=O)CC7)c(F)c6)c5n4)cc3OC)CC2)C[C@H]1C(=O)N[C@@H]1CCCc2ccccc21)C1CCCCC1 | Activity [9]: inactive; Activity [10]: inactive; Activity [11]: Active; Activity [12]: inactive; Activity [13]: inactive
– | – | – | 3.5 | – | – | OCCn1cc(Nc2ncc(Cl)c(NCc3cc(F)ccc3F)n2)cn1 | Selectivity ratio (Homo sapiens [14]): > 50; IC50 [15]: 0.316 nM; IC50 [16]: < 0.158 nM; Selectivity ratio (Homo sapiens [17]): 8; IC50 (JAK3/JAK1): 7.94 nM; IC50 [18]: 1 nM
Active | inactive | < 35 | 5 to 8 | – | – | CN[C@@H](C)C(=O)N[C@H](C(=O)N1C[C@@H](NC(=O)CCCCCCCCCn2cc(Nc3ncc(Cl)c(NCc4cc(F)ccc4F)n3)cn2)C[C@H]1C(=O)N[C@@H]1CCCc2ccccc21)C1CCCCC1 | –
– | – | – | 6 | inactive | inactive | COc1cc(-c2cnc3cccc(-c4cc(F)c(CN5CCS(=O)(=O)CC5)c(F)c4)c3n2)ccc1OCCCN1CCOCC1 | Selectivity ratio (Homo sapiens [14]): 40; IC50 [15]: 0.251 nM; Activity [9]: inactive; IC50 [16]: 7.94 nM; Selectivity ratio (Homo sapiens [17]): 40; IC50 (JAK3/JAK1): 316 nM; Activity [13]: inactive; IC50 [18]: 7.94 nM
Active | inactive | < 35 | 5 to 8 | – | – | CN[C@@H](C)C(=O)N[C@H](C(=O)N1C[C@@H](NC(=O)COCCOCCOCCOCCn2cc(Nc3ncc(Cl)c(NCc4cc(F)ccc4F)n3)cn2)C[C@H]1C(=O)N[C@@H]1CCCc2ccccc21)C1CCCCC1 | –
Active | inactive | < 35 | 5 to 8 | – | – | CN[C@@H](C)C(=O)N[C@H](C(=O)N1C[C@@H](NC(=O)COCCOCCOCCOCCN2CCN(CCCOc3ccc(-c4cnc5cccc(-c6cc(F)c(CN7CCS(=O)(=O)CC7)c(F)c6)c5n4)cc3OC)CC2)C[C@H]1C(=O)N[C@@H]1CCCc2ccccc21)C1CCCCC1 | –

From ChEMBL document CHEMBL4627263, “Hi-JAK-ing the ubiquitin system: The design and physicochemical optimisation of JAK PROTACs” (Bioorg Med Chem, 2020)
